MIC, Activity and inhibition data for eleven compounds are collected here from ChEMBL document CHEMBL4732114, “Design and structural optimization of novel 2H-benzo[h]chromene derivatives that target AcrB and reverse bacterial multidrug resistance” (Eur J Med Chem, 2021).

In series [1] the target is T1, Multidrug efflux pump subunit AcrB (Escherichia coli (strain K12)) (UniProt P31224).
T1 sequence (whole entry): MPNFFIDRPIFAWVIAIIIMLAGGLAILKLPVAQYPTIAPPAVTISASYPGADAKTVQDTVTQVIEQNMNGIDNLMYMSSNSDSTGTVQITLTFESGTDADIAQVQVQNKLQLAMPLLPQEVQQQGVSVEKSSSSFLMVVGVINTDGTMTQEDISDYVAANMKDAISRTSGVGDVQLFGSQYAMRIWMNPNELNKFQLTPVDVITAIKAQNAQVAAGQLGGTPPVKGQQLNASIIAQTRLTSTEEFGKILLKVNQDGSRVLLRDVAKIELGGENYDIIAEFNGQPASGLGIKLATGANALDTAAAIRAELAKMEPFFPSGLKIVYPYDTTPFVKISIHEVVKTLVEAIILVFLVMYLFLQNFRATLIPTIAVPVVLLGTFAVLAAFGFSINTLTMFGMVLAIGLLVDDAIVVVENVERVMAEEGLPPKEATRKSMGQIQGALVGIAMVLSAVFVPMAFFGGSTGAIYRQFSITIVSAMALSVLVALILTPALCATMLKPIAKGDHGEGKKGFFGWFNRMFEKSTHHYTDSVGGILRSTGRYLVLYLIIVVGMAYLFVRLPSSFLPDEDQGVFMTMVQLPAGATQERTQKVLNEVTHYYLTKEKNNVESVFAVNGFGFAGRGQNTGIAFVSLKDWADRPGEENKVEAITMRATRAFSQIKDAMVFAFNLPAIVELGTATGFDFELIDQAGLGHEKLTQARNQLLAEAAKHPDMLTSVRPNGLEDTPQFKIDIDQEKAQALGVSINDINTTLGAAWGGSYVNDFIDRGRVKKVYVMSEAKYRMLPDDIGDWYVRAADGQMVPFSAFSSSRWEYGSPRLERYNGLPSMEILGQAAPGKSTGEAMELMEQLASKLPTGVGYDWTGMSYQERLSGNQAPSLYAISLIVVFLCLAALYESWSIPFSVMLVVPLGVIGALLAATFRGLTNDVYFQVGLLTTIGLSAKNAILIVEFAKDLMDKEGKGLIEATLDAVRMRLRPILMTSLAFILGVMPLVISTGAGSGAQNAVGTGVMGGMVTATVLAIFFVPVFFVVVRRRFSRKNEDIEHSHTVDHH
In words: Inhibition of AcrB in multidrug-resistant Escherichia coli BW25113 assessed as potentiation of levofloxacin-induced antibacterial activity by measuring levofloxacin MIC at 32 ug/ml by checkerboard titration method (reference value: 0.06 ug/ml). The settings on record: dose 32.0 µg/ml.

The subject of series [2] is Cell membrane. In words: Induction of inner membrane permeabilization in wild type Escherichia coli BW25113 assessed as perturbation of proton motive force at 128 ug/ml measured after 10 mins in presence of CCCP and glucose by Di0C2(3) probe based fluorescence assay. The settings on record: escherichia coli bw25113, 10 min, dose 128 µg/ml. The procedure, abridged: (§1)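 Cell suspensions were left untreated or exposed to 8-128 µg/mL compound for 10 min. DiOC₂(3) was then added and fluorescence followed to a plateau. Cells were re-energized with 0.5% glucose, and the rise in fluorescence was read as membrane-potential build-up. CCCP was added last to dissipate the potential.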

The target in series [3] is T1, Multidrug efflux pump subunit AcrB (Escherichia coli (strain K12)). In words: Inhibition of AcrB in multidrug-resistant Escherichia coli BW25113 assessed as potentiation of tetraphenylphosphonium-induced antibacterial activity by measuring tetraphenylphosphonium MIC at 8 ug/ml by checkerboard titration method (reference value: 1024 ug/ml). The note with it: dose 8.0 µg/ml.

Series [4] has the same target. In words: Inhibition of AcrB in multidrug-resistant Escherichia coli BW25113 assessed as potentiation of erythromycin-induced antibacterial activity by measuring erythromycin MIC at 32 ug/ml by checkerboard titration method (reference value: 64 ug/ml). The note with it: dose 32.0 µg/ml.
Series [5] shares this target. In words: Inhibition of AcrB in Escherichia coli BW25113 assessed as reduction in glucose-induced nile red efflux at 100 uM preincubated for 15 mins followed by nile red addition and incubated for 3 hrs in shaker in presence of CCCP by fluorimetric analysis. The settings on record: time 3.25 hrs. The procedure, abridged:
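Wild-type and AcrB-deleted cells were preloaded with Nile Red, with or without compound. Fluorescence was recorded, and efflux was triggered at 100 s with 0.2% glucose. Traces were compared with the deletion-strain level. Triplicate experiments used different cell batches.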

Series [6] has the same target. In words: Inhibition of AcrB in multidrug-resistant Escherichia coli BW25113 assessed as potentiation of chloramphenicol-induced antibacterial activity by measuring chloramphenicol MIC at 32 ug/ml by checkerboard titration method (reference value: 8 ug/ml). The note with it: dose 32.0 µg/ml.
Series [7] shares this target. The note with it: Escherichia coli BW25113; dose 64.0 µg/ml.
Series [8] shares this target. The settings on record: Escherichia coli BW25113; dose 16.0 µg/ml.
The target is the same in series [9]. The settings on record: Escherichia coli BW25113; dose 32.0 µg/ml.
For series [10] the target is unchanged. In words: Inhibition of AcrB in multidrug-resistant Escherichia coli BW25113 assessed as potentiation of levofloxacin-induced antibacterial activity by measuring levofloxacin MIC at 64 ug/ml by checkerboard titration method (reference value: 0.06 ug/ml). The note with it: dose 64.0 µg/ml.
For series [11] the target is unchanged. The note with it: Escherichia coli BW25113; dose 128.0 µg/ml.
Series [12] has the same target. Description: Inhibition of AcrB in multidrug-resistant Escherichia coli BW25113 assessed as potentiation of erythromycin-induced antibacterial activity by measuring erythromycin MIC at 16 ug/ml by checkerboard titration method (reference value: 64 ug/ml). The settings on record: dose 16.0 µg/ml.
Series [13] deals with Cell membrane. In words: Induction of inner membrane permeabilization in wild type Escherichia coli BW25113 assessed as perturbation of proton motive force at 32 ug/ml measured after 10 mins in presence of CCCP and glucose by Di0C2(3) probe based fluorescence assay. The settings on record: escherichia coli bw25113, 10 min, dose 32 µg/ml. The procedure, abridged:
as §1

Values after ≈ are worked out from the molar mass of the structure shown. Active and inactive are the calls of the source. The calls are words filed in the database; no cut-off is given here.

Turning to `CC1CN(C(=O)c2cc3c(OCc4ccc(Br)cc4)cccc3c3c2CCC(C)(C)O3)CC(C)O1` (stereo unspecified), the MIC came to 0.06 µg/mL in [1]; 1020 µg/mL in series [3]; 64 µg/mL in series [4]; 8 µg/mL in [6]; 16 µg/mL (≈ 29.7 µM) in series [7]; 16 µg/mL (≈ 29.7 µM) in [8]. For the same compound, the MIC in [9] worked out at 16 µg/mL (≈ 29.7 µM); in series [10], 0.06 µg/mL; in [11], 16 µg/mL (≈ 29.7 µM); in series [12], 64 µg/mL. The Activity entry in the series with Cell membrane [2] was “Not Active”. For the same compound, in series [5], the inhibition entry was “Active”.

In the case of `CC1(C)CCc2c(Cn3cnnn3)cc3c(OCc4ccc(OC(F)(F)F)cc4)cccc3c2O1`, the MIC was 0.06 µg/mL in series [1]; 1020 µg/mL in series [3]; 64 µg/mL in series [4]; 8 µg/mL in series [6]; 16 µg/mL (≈ 33 µM) in series [7]; 16 µg/mL (≈ 33 µM) in [8]. Moreover, the MIC in series [9] was determined as 16 µg/mL (≈ 33 µM); in series [10], 0.06 µg/mL; in series [11], 16 µg/mL (≈ 33 µM); in series [12], 64 µg/mL. For the same compound, the Activity entry in the series on Cell membrane [2] is “Not Active”. Besides, the inhibition result in series [5] is “Active”.

`CC1CN(C(=O)c2cc3c(OCc4c(Cl)cccc4Cl)cccc3c3c2CCC(C)(C)O3)CC(C)O1` (stereo unspecified): the MIC was found to be 0.03 µg/mL in [1]; 1020 µg/mL in series [3]; 64 µg/mL in series [4]; 8 µg/mL in [6]; 16 µg/mL (≈ 30.3 µM) in series [7]; 16 µg/mL (≈ 30.3 µM) in series [8]. In addition, the MIC in [9] was found to be 16 µg/mL (≈ 30.3 µM); in series [10] it was 0.03 µg/mL; in series [11], 16 µg/mL (≈ 30.3 µM); in series [12], 64 µg/mL. For the same compound, the inhibition result in [5] was “Active”.

For `C=CC(=O)Nc1ccc(COc2cccc3c4c(c(Cn5cnnn5)cc23)CCC(C)(C)O4)cc1`, the MIC in [1] was determined as 0.06 µg/mL; in series [3], 1020 µg/mL; in series [4], 32 µg/mL; in series [6], 4 µg/mL; in series [7], 16 µg/mL (≈ 34.1 µM); in series [8], 16 µg/mL (≈ 34.1 µM). Besides, the MIC in series [9] was 16 µg/mL (≈ 34.1 µM); in [10] it was 0.06 µg/mL; in [11], 16 µg/mL (≈ 34.1 µM); in [12], 64 µg/mL. The Activity result with Cell membrane [2] is listed as “Not Active”.

With `CC1(C)CCc2c(-c3nnco3)cc3c(OCc4ccc([N+](=O)[O-])cc4)cccc3c2O1`, the MIC in series [1] was 0.06 µg/mL; in series [3], 1020 µg/mL; in series [4], 64 µg/mL; in series [6], 8 µg/mL; in [7], 16 µg/mL (≈ 37.1 µM); in series [8], 16 µg/mL (≈ 37.1 µM). The MIC came out at 16 µg/mL (≈ 37.1 µM) in series [9], 0.06 µg/mL in [10], 16 µg/mL (≈ 37.1 µM) in series [11] and 64 µg/mL in series [12]. In the series on Cell membrane [2], the Activity entry is “Not Active”. Moreover, the inhibition result in series [5] is “Active”.

On to `CC1(C)CC(=O)c2ccc(OCCNC3CCCC3)cc2O1`, for which the MIC in [1] was found to be 0.03 µg/mL; in [3], 512 µg/mL; in series [4] it was 64 µg/mL; in [6], 8 µg/mL; in series [7] it was 16 µg/mL (≈ 52.7 µM); in series [8] it was 16 µg/mL (≈ 52.7 µM). In addition, the MIC amounted to 16 µg/mL (≈ 52.7 µM) in series [9], 0.03 µg/mL in series [10], 16 µg/mL (≈ 52.7 µM) in series [11] and 64 µg/mL in [12]. For the same compound, the Activity result in the series on Cell membrane [13] is given as “Not Active”.

Turning to `CC(C)NCCOc1ccc2c(c1)OC(C)(C)CC2=O`, the MIC in series [1] came to 0.03 µg/mL; in series [3], 1020 µg/mL; in series [4], 64 µg/mL; in [6] it was 8 µg/mL; in series [7], 16 µg/mL (≈ 57.7 µM); in series [8], 16 µg/mL (≈ 57.7 µM). In addition, the MIC in series [9] turned out to be 16 µg/mL (≈ 57.7 µM); in series [10], 0.03 µg/mL; in series [11] it was 16 µg/mL (≈ 57.7 µM); in [12], 64 µg/mL. Moreover, in series [5], the inhibition entry is “Active”.

For the compound `COc1cccc(COc2cccc3c4c(c(C(=O)N5CCOCC5)cc23)CCC(C)(C)O4)c1`, the MIC in [1] was found to be 0.06 µg/mL; in series [3], 512 µg/mL; in [4] it was 32 µg/mL; in series [6], 4 µg/mL; in series [7], 16 µg/mL (≈ 34.7 µM); in [8] it was 16 µg/mL (≈ 34.7 µM). In addition, the MIC in series [9] was 16 µg/mL (≈ 34.7 µM); in series [10], 0.06 µg/mL; in [11], 16 µg/mL (≈ 34.7 µM); in [12] it was 64 µg/mL. Also, the Activity entry in the series with Cell membrane [13] is listed as “Not Active”.

`CC1(C)CCc2c(Cn3cnnn3)cc3c(OCc4ccc([N+](=O)[O-])cc4)cccc3c2O1`: the MIC worked out at 0.06 µg/mL in series [1]; 1020 µg/mL in [3]; 64 µg/mL in series [4]; 8 µg/mL in series [6]; 16 µg/mL (≈ 35.9 µM) in series [7]; 16 µg/mL (≈ 35.9 µM) in [8]. Also, the MIC in series [9] is 16 µg/mL (≈ 35.9 µM); in series [10], 0.06 µg/mL; in series [11] it was 16 µg/mL (≈ 35.9 µM); in [12] it was 64 µg/mL. Also, the Activity result with Cell membrane [2] is given as “Not Active”. Also, the inhibition result in [5] was “Active”.

As to `COc1cccc(COc2cccc3c4c(c(-c5nnco5)cc23)CCC(C)(C)O4)c1`, the MIC in series [1] is 0.06 µg/mL; in [3], 1020 µg/mL; in [4] it was 64 µg/mL; in series [6], 8 µg/mL; in series [7], 16 µg/mL (≈ 38.4 µM); in series [8] it was 16 µg/mL (≈ 38.4 µM). Also, the MIC is 16 µg/mL (≈ 38.4 µM) in series [9], 0.06 µg/mL in [10], 16 µg/mL (≈ 38.4 µM) in [11] and 64 µg/mL in series [12]. Further, the Activity entry with Cell membrane [2] is “Not Active”.

For the compound `C=CC(=O)Nc1ccc(COc2cccc3c4c(c(C(=O)N5CCOCC5)cc23)CCC(C)(C)O4)cc1`, the MIC came to 0.06 µg/mL in [1]; 512 µg/mL in [3]; 16 µg/mL in series [4]; 4 µg/mL in series [6]; 16 µg/mL (≈ 32 µM) in [7]; 16 µg/mL (≈ 32 µM) in series [8]. The MIC in series [9] was 16 µg/mL (≈ 32 µM); in series [10], 0.06 µg/mL; in series [11], 16 µg/mL (≈ 32 µM); in [12], 16 µg/mL. In addition, the Activity result in the series on Cell membrane [2] is recorded as “Not Active”. Further, the inhibition entry in series [5] was “Active”.
